Test results from ChEMBL document CHEMBL5696442, “Discovery of type II inhibitors of TGFβ-activated kinase 1 (TAK1) and mitogen-activated protein kinase kinase kinase kinase 2 (MAP4K2)” (J Med Chem, 2015).
pIC50: −log10 of the molar value. The source made the active and inactive calls. The rule behind the calls is not given here.

Key:
[1] = Cmax in Swiss albino mouse at 1 mg/kg, iv measured upto 24 hrs by LC/MS/MS analysis; format: ADME, organism-based; settings: in vivo
Outline: (§1)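 Male Swiss albino mice. […] Blood was taken into K2EDTA from three mice per time point, from 0 to 24 h. Plasma was precipitated with acetonitrile and analysed by LC/MS/MS (LLOQ 1.138 ng/mL).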

[2] = Half life in Swiss albino mouse at 1 mg/kg, iv measured upto 24 hrs by LC/MS/MS analysis; format: ADME, organism-based; settings: in vivo; outline: as §1
[3] = test system: BaF3; test: Antiproliferative activity against parental mouse BaF3 cells harbouring Bcr/Abl assessed reduction in cell viability measured after 48 hrs by Celltiter-glo assay; format: functional, cell-based; settings: BaF3, 48 h
Outline: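 Cells were grown with serial dilutions of compound for 48 h, and viability was read by CellTiter-Glo. IC50 was derived from the dose–response curve. Parental Ba/F3 cells were grown in the presence of interleukin 3. The BCR-ABL line is BCR-ABL-dependent Ba/F3.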

[4] = biological target: T1, Mitogen-activated protein kinase kinase kinase 7 (Homo sapiens) (UniProt O43318); test: Inhibition of TAK1 Lys2 labeling site in human A-375 cells at 0.5 uM by KiNativ Profiling analysis relative to control; format: cell-based
T1 sequence (whole entry): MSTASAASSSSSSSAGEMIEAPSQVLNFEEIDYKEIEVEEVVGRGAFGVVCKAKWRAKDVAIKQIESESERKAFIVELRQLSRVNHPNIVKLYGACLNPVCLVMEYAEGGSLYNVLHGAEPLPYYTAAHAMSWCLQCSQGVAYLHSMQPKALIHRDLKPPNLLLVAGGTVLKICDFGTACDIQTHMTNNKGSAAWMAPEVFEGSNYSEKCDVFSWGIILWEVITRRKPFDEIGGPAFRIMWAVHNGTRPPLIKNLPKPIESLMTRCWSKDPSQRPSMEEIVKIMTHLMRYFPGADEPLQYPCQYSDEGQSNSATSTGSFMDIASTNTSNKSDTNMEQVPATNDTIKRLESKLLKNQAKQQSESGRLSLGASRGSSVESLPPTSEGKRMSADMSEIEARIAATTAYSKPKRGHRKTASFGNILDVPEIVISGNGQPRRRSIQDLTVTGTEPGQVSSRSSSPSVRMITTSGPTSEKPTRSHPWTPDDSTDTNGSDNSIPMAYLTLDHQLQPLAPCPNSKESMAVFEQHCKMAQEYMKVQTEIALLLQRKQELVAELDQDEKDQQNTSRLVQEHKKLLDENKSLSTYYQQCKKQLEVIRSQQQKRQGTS

[5] = biological target: T2, Mitogen-activated protein kinase kinase kinase kinase 2 (Homo sapiens, UniProt Q12851); test: Inhibition of MAP4K2 (unknown origin) Lys1 labeling site by KiNativ Profiling analysis
T2 sequence (Q12851 whole entry): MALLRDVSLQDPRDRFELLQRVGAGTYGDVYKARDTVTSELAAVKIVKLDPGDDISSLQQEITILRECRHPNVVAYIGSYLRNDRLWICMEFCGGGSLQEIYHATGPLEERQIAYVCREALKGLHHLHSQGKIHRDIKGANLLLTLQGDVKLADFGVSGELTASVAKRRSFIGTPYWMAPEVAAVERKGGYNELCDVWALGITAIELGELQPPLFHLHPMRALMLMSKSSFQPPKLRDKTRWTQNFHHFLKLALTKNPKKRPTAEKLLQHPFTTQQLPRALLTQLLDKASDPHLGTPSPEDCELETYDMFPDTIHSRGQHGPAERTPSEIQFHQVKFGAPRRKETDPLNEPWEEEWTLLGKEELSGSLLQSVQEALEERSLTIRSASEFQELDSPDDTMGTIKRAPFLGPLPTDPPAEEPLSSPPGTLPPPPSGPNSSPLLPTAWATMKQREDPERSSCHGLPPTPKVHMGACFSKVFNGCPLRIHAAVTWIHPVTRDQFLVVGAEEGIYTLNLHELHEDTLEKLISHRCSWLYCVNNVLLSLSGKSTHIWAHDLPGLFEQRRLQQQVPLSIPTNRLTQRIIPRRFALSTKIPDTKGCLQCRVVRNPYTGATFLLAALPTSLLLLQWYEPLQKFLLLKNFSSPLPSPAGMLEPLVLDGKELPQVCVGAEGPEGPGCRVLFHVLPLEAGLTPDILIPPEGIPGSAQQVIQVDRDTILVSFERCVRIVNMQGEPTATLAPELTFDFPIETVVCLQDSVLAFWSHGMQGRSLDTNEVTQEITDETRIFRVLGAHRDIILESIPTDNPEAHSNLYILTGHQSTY

[6] = biological target: T3, Mitogen-activated protein kinase 14 (Homo sapiens, UniProt Q16539); test: Inhibition of p38 alpha in human Huh-7 cell lysate at 1 uM by KiNativ Profiling analysis relative to control; format: subcellular
T3 sequence (Q16539 whole entry): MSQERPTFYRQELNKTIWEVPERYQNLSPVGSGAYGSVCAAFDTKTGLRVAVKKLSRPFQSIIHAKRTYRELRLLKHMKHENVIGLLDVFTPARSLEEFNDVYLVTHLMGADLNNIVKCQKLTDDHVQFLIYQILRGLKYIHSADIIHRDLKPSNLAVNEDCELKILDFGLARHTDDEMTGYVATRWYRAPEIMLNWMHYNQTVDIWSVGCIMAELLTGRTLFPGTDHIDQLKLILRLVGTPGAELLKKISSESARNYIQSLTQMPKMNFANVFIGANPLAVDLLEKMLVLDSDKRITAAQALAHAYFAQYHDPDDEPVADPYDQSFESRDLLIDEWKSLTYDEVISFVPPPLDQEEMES

[7] = biological target: T4, Mitogen-activated protein kinase kinase kinase 7 (Homo sapiens, UniProt O43318); test: Inhibition of TAK1 (unknown origin) Lys2 labeling site by KiNativ Profiling analysis
T4 sequence (O43318 whole entry): T1 sequence (whole entry)

[8] = biological target: T3, Mitogen-activated protein kinase 14; test: Inhibition of p38 alpha (unknown origin) by KiNativ Profiling analysis
[9] = AUC last in Swiss albino mouse at 10 mg/kg, po measured upto 24 hrs by LC/MS/MS analysis; format: ADME, organism-based; settings: in vivo
[10] = AUC last in Swiss albino mouse at 1 mg/kg, iv measured upto 24 hrs by LC/MS/MS analysis; format: ADME, organism-based; settings: in vivo; outline: as §1
[11] = Cmax in Swiss albino mouse at 10 mg/kg, po measured upto 24 hrs by LC/MS/MS analysis; format: ADME, organism-based; settings: in vivo
[12] = biological target: T5, Tyrosine-protein kinase ABL1 (Homo sapiens, UniProt P00519); test: Inhibition of ABL ACT labeling site in human Huh-7 cell lysate at 1 uM by KiNativ Profiling analysis relative to control; format: subcellular
T5 sequence (P00519 whole entry): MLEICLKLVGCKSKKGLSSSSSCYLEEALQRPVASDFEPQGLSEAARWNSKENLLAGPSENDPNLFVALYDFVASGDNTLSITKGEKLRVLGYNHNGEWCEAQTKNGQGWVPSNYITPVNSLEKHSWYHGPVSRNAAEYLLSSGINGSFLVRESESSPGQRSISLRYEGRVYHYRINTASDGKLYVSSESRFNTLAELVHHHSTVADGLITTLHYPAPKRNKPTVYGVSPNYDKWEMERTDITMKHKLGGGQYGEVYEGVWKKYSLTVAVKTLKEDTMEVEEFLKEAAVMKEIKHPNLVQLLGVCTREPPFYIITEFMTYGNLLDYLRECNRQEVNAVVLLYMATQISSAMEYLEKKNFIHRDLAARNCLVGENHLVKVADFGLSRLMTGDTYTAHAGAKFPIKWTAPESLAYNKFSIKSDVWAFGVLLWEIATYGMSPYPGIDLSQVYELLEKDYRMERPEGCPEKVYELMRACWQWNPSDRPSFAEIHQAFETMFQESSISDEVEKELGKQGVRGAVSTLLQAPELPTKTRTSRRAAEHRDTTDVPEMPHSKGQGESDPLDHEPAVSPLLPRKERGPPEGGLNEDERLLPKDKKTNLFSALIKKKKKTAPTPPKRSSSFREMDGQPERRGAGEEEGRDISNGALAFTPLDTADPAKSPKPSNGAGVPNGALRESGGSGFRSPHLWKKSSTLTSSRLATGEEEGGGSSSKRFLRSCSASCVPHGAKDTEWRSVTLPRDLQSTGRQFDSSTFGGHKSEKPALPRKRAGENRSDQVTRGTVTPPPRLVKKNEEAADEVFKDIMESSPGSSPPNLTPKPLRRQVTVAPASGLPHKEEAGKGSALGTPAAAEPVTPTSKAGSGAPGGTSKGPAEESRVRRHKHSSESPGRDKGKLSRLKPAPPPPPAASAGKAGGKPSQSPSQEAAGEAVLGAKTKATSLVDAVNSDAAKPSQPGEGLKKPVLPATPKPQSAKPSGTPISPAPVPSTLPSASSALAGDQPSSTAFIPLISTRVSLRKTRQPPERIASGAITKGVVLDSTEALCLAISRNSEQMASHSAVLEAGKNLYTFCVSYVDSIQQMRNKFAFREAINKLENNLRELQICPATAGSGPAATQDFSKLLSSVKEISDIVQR

[13] = test system: BaF3; test: Antiproliferative activity against parental mouse BaF3 cells assessed reduction in cell viability measured after 48 hrs by Celltiter-glo assay; format: functional, cell-based; settings: BaF3, 48 h
[14] = Oral bioavailability in Swiss albino mouse at 10 mg/kg measured upto 24 hrs by LC/MS/MS analysis; format: ADME, organism-based; settings: in vivo
Outline: (§2)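 Blood was taken at 0, 0.25, 0.5, 1, 2, 4, 6, 8, 12 and 24 h from three mice per time point, into K2EDTA. Plasma was acetonitrile-precipitated and analyzed by LC/MS/MS (LLOQ 1.138 ng/mL).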

[15] = Volume of distribution at steady state in Swiss albino mouse at 1 mg/kg, iv measured upto 24 hrs by LC/MS/MS analysis; format: ADME, organism-based; settings: in vivo
Outline: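 Blood was sampled at 0, 0.083, 0.25, 0.5, 1, 2, 4, 8, 12 and 24 h (three mice per point, K2EDTA). Plasma was precipitated with acetonitrile and quantified by LC/MS/MS (LLOQ 1.138 ng/mL).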

[16] = Tmax in Swiss albino mouse at 10 mg/kg, po measured upto 24 hrs by LC/MS/MS analysis; format: ADME, organism-based; settings: in vivo; outline: as §2
[17] = biological target: T6, Mitogen-activated protein kinase kinase kinase kinase 2 (Homo sapiens) (UniProt Q12851); test: Inhibition of MAP4K2 Lys1 labeling site in human A-375 cells at 0.5 uM by KiNativ Profiling analysis relative to control; format: cell-based
T6 sequence (whole entry): T2 sequence (Q12851 whole entry)

[18] = test system: MEF; test: Inhibition of IL-1 induced p38 MAPK phosphorylation level in TAK1 deficient mouse MEF cells at low concentration incubated for 1 hr followed by IL-1 stimulation by Western blot analysis; format: functional, cell-based
Outline: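 WT and TAK1-null MEFs were grown in DMEM with 10% FBS, then held in 0.1% FBS for 16 h. Cells were pretreated with inhibitor for 1 h, then stimulated with mouse IL-1α (5 ng/mL, 10 min). Cells were lysed in ice-cold buffer, and extracts were cleared at 16000g and analysed by Western blot.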

[19] = test system: MEF; test: Inhibition of TGFbeta induced SMAD2 phosphorylation level in TAK1 deficient mouse MEF cells at low concentration incubated for 1 hr followed by TGFbeta stimulation by Western blot analysis
[20] = test system: MEF; test: Inhibition of TGF-beta induced p38 MAPK phosphorylation level in TAK1 deficient mouse MEF cells at low concentration incubated for 1 hr followed by TGF-beta stimulation by Western blot analysis; format: functional, cell-based
Outline: (§3)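 TAK1-null MEFs grown in DMEM with 10% FBS, 2 mM L-glutamine and penicillin/streptomycin at 37 °C under 5% CO2. Inhibitors added 1 h before TGFβ (50 pM, 45 min). Cells lysed in ice-cold buffer with phosphatase and protease inhibitors, extracts cleared at 16000g, then p38 and SMAD2 phosphorylation assessed by Western blot.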

[21] = test system: MEF; test: Inhibition of TGF-beta induced SMAD2 phosphorylation level in TAK1 deficient mouse MEF cells at low concentration incubated for 1 hr followed by TGF-beta stimulation by Western blot analysis; format: functional, cell-based; outline: as §3
[22] = biological target: T7, Tyrosine-protein kinase Fes/Fps (Homo sapiens, UniProt P07332); test: Inhibition of FES (unknown origin) by KiNativ Profiling analysis
T7 sequence (P07332 whole entry): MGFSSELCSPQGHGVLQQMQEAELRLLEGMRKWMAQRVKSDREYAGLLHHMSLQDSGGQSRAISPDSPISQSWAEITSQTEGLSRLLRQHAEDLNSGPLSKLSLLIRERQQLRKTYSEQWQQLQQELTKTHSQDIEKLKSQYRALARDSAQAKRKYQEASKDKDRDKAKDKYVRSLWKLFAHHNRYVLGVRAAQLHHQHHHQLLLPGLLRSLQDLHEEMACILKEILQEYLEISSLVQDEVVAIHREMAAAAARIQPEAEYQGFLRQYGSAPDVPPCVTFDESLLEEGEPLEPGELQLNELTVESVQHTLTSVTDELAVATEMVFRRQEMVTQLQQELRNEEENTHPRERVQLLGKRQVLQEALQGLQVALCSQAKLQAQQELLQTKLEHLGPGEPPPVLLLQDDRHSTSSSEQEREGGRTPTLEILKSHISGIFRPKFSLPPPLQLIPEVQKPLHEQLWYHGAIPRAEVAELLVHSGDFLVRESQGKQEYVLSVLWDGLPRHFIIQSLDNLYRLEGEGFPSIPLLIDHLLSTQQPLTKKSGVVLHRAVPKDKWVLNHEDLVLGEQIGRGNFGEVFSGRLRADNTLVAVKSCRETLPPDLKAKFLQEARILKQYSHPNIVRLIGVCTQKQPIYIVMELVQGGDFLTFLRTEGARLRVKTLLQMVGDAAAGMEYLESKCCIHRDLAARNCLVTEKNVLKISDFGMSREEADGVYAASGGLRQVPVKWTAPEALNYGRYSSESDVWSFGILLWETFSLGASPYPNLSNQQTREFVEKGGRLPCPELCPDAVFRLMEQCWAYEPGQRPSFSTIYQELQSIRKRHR

[23] = biological target: T8, Tyrosine-protein kinase Fer (Homo sapiens, UniProt P16591); test: Inhibition of FER (unknown origin) ACT labeling site by KiNativ Profiling analysis
Target sequence in this assay (P16591 whole entry): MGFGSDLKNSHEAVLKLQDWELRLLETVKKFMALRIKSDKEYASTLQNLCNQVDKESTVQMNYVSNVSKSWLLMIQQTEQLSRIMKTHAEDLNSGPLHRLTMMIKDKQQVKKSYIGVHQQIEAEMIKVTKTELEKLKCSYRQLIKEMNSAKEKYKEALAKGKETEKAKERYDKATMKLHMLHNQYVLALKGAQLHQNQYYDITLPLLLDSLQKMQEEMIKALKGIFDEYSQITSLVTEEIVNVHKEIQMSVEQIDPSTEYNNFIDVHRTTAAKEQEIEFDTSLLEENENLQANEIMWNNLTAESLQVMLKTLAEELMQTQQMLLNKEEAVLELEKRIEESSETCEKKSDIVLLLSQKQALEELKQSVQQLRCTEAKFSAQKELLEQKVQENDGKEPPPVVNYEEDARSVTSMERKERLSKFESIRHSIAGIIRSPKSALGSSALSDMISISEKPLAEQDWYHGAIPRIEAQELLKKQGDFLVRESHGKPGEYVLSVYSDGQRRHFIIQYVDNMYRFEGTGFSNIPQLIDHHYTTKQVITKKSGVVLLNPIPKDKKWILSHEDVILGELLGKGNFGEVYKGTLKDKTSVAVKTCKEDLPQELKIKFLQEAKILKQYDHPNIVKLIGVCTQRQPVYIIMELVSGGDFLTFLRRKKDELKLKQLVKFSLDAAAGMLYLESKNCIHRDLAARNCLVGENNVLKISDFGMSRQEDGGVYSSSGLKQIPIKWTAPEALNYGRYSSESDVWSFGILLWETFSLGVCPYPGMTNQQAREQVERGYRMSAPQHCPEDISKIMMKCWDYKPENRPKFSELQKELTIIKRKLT

[24] = biological target: T7, Tyrosine-protein kinase Fes/Fps; test: Inhibition of FES Lys1 labeling site in human Huh-7 cell lysate at 1 uM by KiNativ Profiling analysis relative to control; format: subcellular
[25] = biological target: T9, Mitogen-activated protein kinase kinase kinase 20 (Homo sapiens, UniProt Q9NYL2); test: Inhibition of ZAK (unknown origin) Lys1 labeling site by KiNativ Profiling analysis
Target sequence in this assay (Q9NYL2 whole entry): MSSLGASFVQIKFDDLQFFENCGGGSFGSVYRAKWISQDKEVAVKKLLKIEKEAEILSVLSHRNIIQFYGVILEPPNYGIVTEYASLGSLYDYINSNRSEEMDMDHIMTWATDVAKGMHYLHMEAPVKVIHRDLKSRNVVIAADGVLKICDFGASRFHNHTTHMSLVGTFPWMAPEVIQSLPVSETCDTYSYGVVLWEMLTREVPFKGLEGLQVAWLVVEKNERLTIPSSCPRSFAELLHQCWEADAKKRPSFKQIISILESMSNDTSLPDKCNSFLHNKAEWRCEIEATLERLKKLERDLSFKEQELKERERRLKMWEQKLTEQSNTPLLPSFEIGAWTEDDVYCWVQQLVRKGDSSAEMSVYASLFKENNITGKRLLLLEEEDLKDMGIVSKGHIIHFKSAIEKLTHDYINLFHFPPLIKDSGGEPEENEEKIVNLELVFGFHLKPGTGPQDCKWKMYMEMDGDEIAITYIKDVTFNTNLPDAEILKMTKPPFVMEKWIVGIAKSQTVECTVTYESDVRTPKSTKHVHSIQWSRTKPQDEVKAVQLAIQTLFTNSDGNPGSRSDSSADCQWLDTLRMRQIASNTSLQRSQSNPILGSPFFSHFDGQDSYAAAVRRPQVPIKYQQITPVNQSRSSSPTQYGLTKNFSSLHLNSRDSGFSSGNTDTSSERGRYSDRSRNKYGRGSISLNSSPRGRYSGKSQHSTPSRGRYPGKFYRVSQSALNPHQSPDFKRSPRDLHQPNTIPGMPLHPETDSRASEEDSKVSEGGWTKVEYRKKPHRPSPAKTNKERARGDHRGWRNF

[26] = biological target: T9, Mitogen-activated protein kinase kinase kinase 20; test: Inhibition of ZAK Lys1 labeling site in human Huh-7 cell lysate at 1 uM by KiNativ Profiling analysis relative to control; format: subcellular
Target sequence in this assay (Q9NYL2 2-800 limits assumed): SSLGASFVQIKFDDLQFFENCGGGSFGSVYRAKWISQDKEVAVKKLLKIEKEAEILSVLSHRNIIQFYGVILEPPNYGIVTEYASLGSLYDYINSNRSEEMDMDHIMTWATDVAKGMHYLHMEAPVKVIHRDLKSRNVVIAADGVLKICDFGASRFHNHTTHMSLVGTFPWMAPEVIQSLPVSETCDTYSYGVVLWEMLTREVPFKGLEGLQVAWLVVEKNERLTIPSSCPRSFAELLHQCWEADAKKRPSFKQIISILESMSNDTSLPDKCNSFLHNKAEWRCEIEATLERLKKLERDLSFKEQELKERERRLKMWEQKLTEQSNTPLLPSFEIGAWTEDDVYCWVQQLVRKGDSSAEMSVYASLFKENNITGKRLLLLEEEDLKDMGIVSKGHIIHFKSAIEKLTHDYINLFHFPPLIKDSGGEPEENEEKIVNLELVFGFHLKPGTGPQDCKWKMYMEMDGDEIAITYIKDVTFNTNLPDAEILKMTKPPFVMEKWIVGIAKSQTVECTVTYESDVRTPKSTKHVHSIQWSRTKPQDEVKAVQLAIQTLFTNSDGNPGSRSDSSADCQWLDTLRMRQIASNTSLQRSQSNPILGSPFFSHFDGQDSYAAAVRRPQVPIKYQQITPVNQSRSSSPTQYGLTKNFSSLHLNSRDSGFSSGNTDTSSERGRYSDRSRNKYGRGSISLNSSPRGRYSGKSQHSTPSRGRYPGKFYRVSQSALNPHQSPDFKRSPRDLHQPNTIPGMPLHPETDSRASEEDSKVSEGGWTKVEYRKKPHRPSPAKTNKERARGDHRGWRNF

[27] = biological target: T8, Tyrosine-protein kinase Fer; test: Inhibition of FER Lys1 labeling site in human Huh-7 cell lysate at 1 uM by KiNativ Profiling analysis relative to control; format: subcellular
Target sequence in this assay (P16591 whole entry, looked up): as the sequence (P16591 whole entry) above

[28] = biological target: T5, Tyrosine-protein kinase ABL1; test: Inhibition of ABL Lys1 labeling site in human Huh-7 cell lysate at 1 uM by KiNativ Profiling analysis relative to control; format: subcellular
[29] = biological target: T10, Tyrosine-protein kinase CSK (Homo sapiens, UniProt P41240); test: Inhibition of CSK ACT labeling site in human Huh-7 cell lysate at 1 uM by KiNativ Profiling analysis relative to control; format: subcellular
[30] = biological target: T11, Ephrin type-A receptor 2 (Homo sapiens, UniProt P29317); test: Inhibition of EphA2 (unknown origin) ACT labeling site by KiNativ Profiling analysis
[31] = biological target: T10, Tyrosine-protein kinase CSK; test: Inhibition of CSK (unknown origin) ACT labeling site by KiNativ Profiling analysis
[32] = biological target: T11, Ephrin type-A receptor 2; test: Inhibition of EphA2 ACT labeling site in human Huh-7 cell lysate at 1 uM by KiNativ Profiling analysis relative to control; format: subcellular

SMILES	Cmax [1] [ng/mL]	t1/2 [2] [h]	pIC50 [3]	inhibition [4] [%]	pIC50 [5]	inhibition [6] [%]	pIC50 [7]	pIC50 [8]	AUClast [9] [ng·h/mL]	AUClast [10] [ng·h/mL]	Cmax [11] [ng/mL]	inhibition [12] [%]	pIC50 [13]	F [14] [%]	Vdss [15] [L/kg]	Tmax [16] [h]	inhibition [17] [%]	pIC50 [22]	pIC50 [23]	inhibition [24] [%]	other results
CCN1CCN(Cc2ccc(NC(=O)c3ccc(C)c(Oc4ncnc5[nH]ccc45)c3)cc2C(F)(F)F)CC1	230.9	2.33	7.26	77.7	7.70	85.2	7.35	6.89	516.2	236.6	134	74.2	5.09	21.8	9.5	2	> 86	–	–	–	–
COc1cc(O)c2c(c1)/C=C/C[C@H](O)[C@H](O)C(=O)/C=C\C[C@H](C)OC2=O	–	–	–	–	–	–	–	–	–	–	–	–	–	–	–	–	–	–	–	–	inhibition [18]: Active; inhibition [19]: Active; inhibition [20]: Active; inhibition [21]: Active
CCN1CCN(Cc2ccc(NC(=O)c3ccc(C)c(Oc4ncnc5[nH]c(C)cc45)c3)cc2C(F)(F)F)CC1	317	2.94	7.70	57.7	7.74	82.8	7.39	6.83	2136	554	233	59.6	< 5.00	38.6	5.42	4	> 94	7.16	7.13	82.7	–
CCN1CCN(Cc2ccc(NC(=O)c3ccc(C)c(Oc4ncnc5[nH]ncc45)c3)cc2C(F)(F)F)CC1	280.3	0.87	7.26	86.5	7.36	96.6	7.12	7.53	186.2	167.9	61.3	93	5.10	11.1	6.1	0.5	89.9	–	–	–	pIC50 [25]: 6.90; inhibition [26]: 95.2%
CCN1CCN(Cc2ccc(NC(=O)c3ccc(C)c(Oc4cc(NC)ncn4)c3)cc2C(F)(F)F)CC1	–	–	7.34	78.5	–	98.6	–	6.60	–	–	–	74.1	< 5.00	–	–	–	91.3	6.60	6.24	78.5	inhibition [27]: 75.8%; inhibition [28]: 58.4%
CCN1CCN(Cc2ccc(NC(=O)c3ccc(C)c(CCc4cnc5[nH]ccc5c4OC)c3)cc2C(F)(F)F)CC1	–	–	8.00	74.3	7.69	91.8	6.66	7.15	–	–	–	92.8	5.32	–	–	–	84.3	–	–	–	inhibition [29]: 89.9%; pIC50 [25]: 7.14; pIC50 [30]: 7.11; inhibition [26]: > 96%; pIC50 [31]: 7.90; inhibition [28]: 77.2%; inhibition [32]: 80.9%
CCN1CCN(Cc2ccc(NC(=O)c3ccc(C)c(Oc4ncnc5cc(OC)c(OC)cc45)c3)cc2C(F)(F)F)CC1	–	–	7.04	83.7	7.52	–	6.89	–	–	–	–	80.6	< 5.00	–	–	–	93.2	7.29	7.44	94.7	inhibition [27]: 92.9%; inhibition [28]: 78.8%
